Screening results deposited in PubChem by Sanford-Burnham Center for Chemical Genomics.
CHOP UPR activ = activators of apoptotic CHOP UPR arm, primary screen, cell-based, CHO-CHOP luciferase reporter, luminescence, uHTS | UPR activation; percent of tunicamycin response over DMSO baseline | activation, % at 10 µM | actives 0.34% (n = 330,000) | AID 449763, 2010;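 active means at 10 µM dose, activation of 40% or more, normalized to positive control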;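 further: 100% = tunicamycin at 10 µg/mL and 0% = DMSO alone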
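Assay system: CHO-CHOP cells, stable luciferase reporter of PERK-eIF2a-CHOP signalling / Buffer or medium: F12 plus 10% serum / Compound dosing: one dose, 10 µM in 0.5% DMSO / Times: 6 h compound treatment, 37 °C / Technique: luciferase luminescence / Read-out: % reporter activation, DMSO baseline versus tunicamycin full activation / Benchmarks: tunicamycin and DMSO controls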
XBP1 UPR activ = activators of adaptive XBP1 UPR arm, primary screen, cell-based, CHO-XBP1 luciferase reporter, luminescence, uHTS; IRE1-XBP1 UPR activation; percent of tunicamycin response, DMSO as zero; activation, % at 20 µM; actives 0.33% (n = 330,000);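 active means versus positive control, 20 µM dose yields 30% or more activation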;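 further: 100% = tunicamycin at 10 µg/mL and 0% = DMSO only wells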
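Material: CHO-XBP1 cells stably carrying IRE1-XBP1-driven luciferase reporter / Amount: 1000 cells per well / Compound: 20 µM, 1% DMSO / Times: 6 h treatment, 37 °C / Detection: luciferase luminescence / Measure: % activation of reporter signal versus tunicamycin and DMSO controls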
CRFR2-BP antag = antagonists of CRF-BP/CRF-R2 complex, primary screen, cell-based, HEK293, calcium dye fluorescence, uHTS | CRF-induced calcium fluorescence | inhibition, % at 11.8 µM | actives 0.59% (n = 350,000) | AID 588475, 2011;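 active means inhibition of the ligand-induced calcium signal above about 50% at the single tested concentration, limit read from the data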
697 NFkB inh = inhibitors of PMA/ionomycin-induced NF-kB reporter, 697 cells, primary screen, B-cell NF-kB inhibitor project, cell-based, luminescence, uHTS; 697 B-cell NF-kB luciferase reporter, 16 h; inhibition, % at 4 µM; actives 0.33% (n = 330,000); in the data active means inhibition above about 35%
Jurkat NFkB inh = inhibitors of induced NF-kB luciferase reporter, primary screen, TCR NF-kB activation inhibitor project, cell-based, luminescence, uHTS; actives 0.53% (n = 330,000); inhibition, % at 4 µM; Jurkat, PMA/ionomycin-induced NF-kB luciferase reporter; in the data active means inhibition above about 50%
Jurkat NFkB conf = PMA/ionomycin-induced NF-kB reporter inhibitors, Jurkat retest, confirmation, T-cell NF-kB inhibitor project, cell-based, luminescence, single concentration; shares compounds with Jurkat NFkB inh; Jurkat NF-kB luciferase, 16 h; inhibition, % at 4 µM; actives 27% (n = 2,700); AID 435020, 2010;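 active means inhibition reaching about 45% at 4 µM in either replicate, limit read from the data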;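 further: plate controls were PMA/ionomycin stimulated DMSO wells for no effect and unstimulated DMSO wells for full effect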
* hit, by the source's call; · = not tested or not shown. Most compounds without a hit are left out; they make up all but 1.8% or so of the library.

SMILES	CHOP UPR activ	XBP1 UPR activ	CRFR2-BP antag	697 NFkB inh	Jurkat NFkB inh	Jurkat NFkB conf
OC(C#CCN1CCCC1)(c1ccccc1)c1cccnc1 (centres undefined)	-1	-4	-7	5	-9	·
Cc1ccc(C(=O)c2cc([N+](=O)[O-])ccc2N2CCOCC2)c(C)c1	0	9	22	22	55*	50*
O=C(/C=C/c1ccc2c(c1)OCO2)Nc1nncs1	4	-1	1	9	-13	·
Nc1ncnc2c1ncn2[C@@H]1O[C@H](CN2CCCS2(=O)=O)[C@@H](O)[C@H]1O	1	1	-3	-2	1	·
COC(=O)c1nn(-c2ccc3c(c2)CCN3C(C)=O)cc1O	-10	-5	-12	10	53*	67*
C/C(=N\OC(=O)NC(C)C)c1sc(-c2ccc(Cl)cc2)nc1C	4	4	-2	-138	-131	·
Cc1ccc(C)c(CSc2nc3[nH]ncc3c(=O)[nH]2)c1	-3	-3	3	-30	66*	46
O=C1CC(c2ccc3c(c2)OCCO3)Oc2ccccc21 (centres undefined)	8	0	-7	-78	-83	·
CCn1ccnc1CNC(=O)C1CCC(=O)N(Cc2ccccc2F)C1 (centres undefined)	-1	-1	10	6	-2	·
COc1ccccc1N1CCN(C(=O)C(=O)c2cn(CC(=O)N3CCOCC3)c3ccccc23)CC1	1	-6	-1	-4	-1	·
S=C(c1ccc(-c2ccc(Br)cc2)o1)N1CCCCC1	2	5	5	-181	-175	-115
CCOc1ccccc1NC(=O)c1cccc(NC(=O)c2ccco2)c1	-1	3	19	-35	57*	31
COc1cc(C2c3cc4c(cc3C(OC3OC5COC(c6cccs6)OC5C(O)C3O)C3COC(=O)C23)OCO4)cc(OC)c1O (centres undefined)	3	-5	-1	-35	80*	94*
NC(=O)c1c(NC(=O)COC(=O)c2ccc(O)c(Cl)c2)sc2c1CCCC2	2	-1	-20	-36	-11	·
COc1ccc(OC)c(COC(=O)c2cc([N+](=O)[O-])ccc2N2CCOCC2)c1	0	0	-2	-38	52*	30
COc1ccc(NC(=O)CSc2nnnn2C2CCCCC2)cc1	0	1	2	17	15	·
CC(=O)c1sc(NC(=O)c2cc3c(C)nn(-c4ccccc4)c3s2)nc1C	-1	-2	6	7	2	·
CNc1ccc(C(=O)OCC(=O)NCc2ccc3c(c2)OCO3)cc1[N+](=O)[O-]	1	5	-2	20	12	·
COC(=O)CCC(=O)NC(=S)Nc1sc(C)c(C)c1C(N)=O	2	14	24	-41	65*	50*
O=C(C1=C(c2ccccc2)C(=O)c2ccccc2C1=O)c1ccccc1	·	·	7	·	·	·
O=C(Nc1ccc(Cl)cc1)P(=O)(O)c1ccccc1	·	·	-3	·	·	·
N#C/C(=C\c1ccccc1C(F)(F)F)C(=O)Nc1ccccc1	0	2	-42	-19	-2	·
Cc1c(C(=O)OC/C(O)=C(\C#N)c2nc3ccccc3[nH]2)oc2ccc(Br)cc12	3	2	5	21	1	·
C=CCOc1ccc(/C=C/C(=O)OCC(=O)N(C)C2CCS(=O)(=O)C2)cc1 (centres undefined)	1	-4	-3	1	7	·
O=S(=O)(NCC(c1ccco1)N1CCc2ccccc2C1)c1ccc(Br)cc1 (centres undefined)	-1	-3	-16	13	-8	·
SMILES	CHOP UPR activ	XBP1 UPR activ	CRFR2-BP antag	697 NFkB inh	Jurkat NFkB inh	Jurkat NFkB conf
CNC(=S)N/N=C/c1cc(Br)c(OCc2ccncc2)c(OC)c1	1	-1	6	11	3	·
Cc1cc(C)c2c(n1)SCC(=O)N2CC(=O)Nc1ccc(Br)c(C)c1	4	-4	-9	-13	9	·
COc1ccc(NC(=O)c2cccs2)cc1C(=O)N1CCN(c2ccccc2)CC1	-2	-6	0	-21	52*	13
COc1ccc(-n2ncc(N(C)n3cccc3)c(Cl)c2=O)cc1	2	-1	9	-124	-101	·
CC(C)(C)N1C(=O)Cc2c1nc(N)c1c(N)nc(N3CCCCC3CO)c(C#N)c21 (centres undefined)	23	-5	-19	-45	56*	21
O=C(Nc1ccc(Cl)c(Cl)c1)c1ccc(Cn2cc(Cl)cn2)cc1	·	·	-1	·	·	·
O=C(c1ccc2c(c1)OCCO2)N1CCN(c2ccc([N+](=O)[O-])cc2)CC1	0	-5	·	7	56*	-12
Nc1ccc(N=Nc2ccccc2)c2cccnc12	5	15	13	-85	84*	-2
CCCCn1c(N)c(N(CCOC)C(=O)c2cccc(S(=O)(=O)N(CC)c3ccccc3)c2)c(=O)[nH]c1=O	-1	-1	-9	1	14	·
COc1ccccc1NC(CC(=O)c1ccccc1)C(=O)OCC(=O)c1ccc(C)cc1 (centres undefined)	3	-2	4	-149	-117	·
O=C(O)C(=O)/C(=C\c1ccc(Cl)cc1)c1ccc2ccccc2n1	1	0	-17	-84	-156	-54
COc1ccc(C(NC(=O)C(C)C)c2ccc3cccnc3c2O)cc1 (centres undefined)	0	6	24	-22	61*	65*
O=C(OCCN1C(=O)c2cccc3c(N4CCOCC4)ccc(c23)C1=O)c1ccc(Cl)cc1	2	10	-374	-56	64*	37
Cc1ccc(C(=O)c2cc([N+](=O)[O-])ccc2N2CCCCC2)cc1C	1	4	12	-34	63*	42
CCn1c2ccc(C)cc2c2n[nH]c(=S)nc21	-2	1	-5	17	13	·
CN(C)c1ccc(CN(C(=O)c2ccccc2Br)C2CCS(=O)(=O)C2)cc1 (centres undefined)	0	-2	1	-18	-10	·
Cc1ccc([C@H]2C[C@@H](n3cc(-c4ccc(F)cc4)nn3)[C@H](O)CN2C(=O)C2CCCCC2)cc1	·	·	4	·	·	·
CC(NC(=O)c1ccco1)C(=O)NC(C)c1cc(F)c(Cl)cc1Cl (centres undefined)	1	2	-17	14	0	·
Nc1ccccc1C#CC(=O)c1ccccc1	-5	-8	-18	-109	52*	13
Cc1cc(C(=O)CN2C(=O)CN(C)C2=O)c(C)n1-c1cccc(S(=O)(=O)N2CCOCC2)c1	-1	1	3	3	12	·
